Results: ChEMBL document CHEMBL1145627, “E-ring-modified 7-oxyiminomethyl camptothecins: Synthesis and preliminary in vitro and in vivo biological evaluation” (Bioorg Med Chem Lett, 2008)

Tests used:
NCI-H460 [1] = assay: Antiproliferative activity against human H460 cells after 2 hrs of drug exposure measured after 72 hrs; type: functional, cell-based
Outline: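 Growth inhibition with IC50 taken after 2-h drug exposure, as the concentration giving 50% reduction of cell growth versus untreated controls.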

HT-29 [2] = assay: Antiproliferative activity against BCRP overexpressing mitoxantrone-resistant human HT29 cells after 1 hr of drug exposure measured after 72 hrs; type: functional, cell-based
Outline: (§1)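 Growth inhibition after 1-h drug exposure; IC50 is the concentration giving 50% reduction of cell growth versus untreated controls. Values are means ± SD from at least three experiments.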

HT-29 [3] = assay: Resistant index, ratio of IC50 for BCRP overexpressing mitoxantrone-resistant human HT29 cells to IC50 for human HT29 cells; type: functional
Outline: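 Resistance index in HT29/mit, the BCRP-overexpressing subline. IC50 values come from the 1-h exposure growth inhibition assay, as 50% growth reduction versus untreated controls.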

HT-29 [4] = assay: Antiproliferative activity against human HT29 cells after 1 hr of drug exposure measured after 72 hrs; type: functional, cell-based; outline: as §1
PANC-1 = assay: Antitumor activity against human Panc1 cells xenografted athymic mouse assessed as inhibition of tumor volume at 400 mg/kg, po administered in q4dx4 schedule; type: functional
Outline: (§2)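 Human tumor xenografts (CoBa colon, MKN-28 gastric, Panc-1 pancreatic) grown subcutaneously in mice. Drug given orally on an intermittent q4dx4 schedule. Read-out is % tumor volume inhibition in treated versus control mice. Complete responses were scored as tumor disappearance lasting at least ten days.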

Mus musculus [5] = assay: Toxicity in human CoBa cells xenografted athymic mouse assessed as survival at 50 mg/kg, iv administered in q4dx4 schedule; type: organism-based; design: dose 50 mg/kg, route intravenous; conditions: in vivo
Mus musculus [6] = assay: Toxicity in human Panc1 cells xenografted athymic mouse assessed as survival at 400 mg/kg, po administered in q4dx4 schedule; type: organism-based, PANC-1; design: route oral; conditions: in vivo
Outline: (§3)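 Mice carried subcutaneous human tumor xenografts (CoBa, MKN-28 or Panc-1). They were dosed orally on an intermittent q4dx4 schedule, which was also used to set the maximum tolerated dose. Toxicity was scored as lethal toxicity, given as dead/treated mice. Drug-induced % body weight loss was also recorded.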

[7] = Antitumor activity against human CoBa cells xenografted in athymic mouse assessed as inhibition of tumor volume at 50 mg/kg, iv administered in q4dx4 schedule
NCI-H460 [8] = assay: Antiproliferative activity against human H460 cells after 1 hr of drug exposure measured after 72 hrs; type: functional, cell-based; outline: as §1
Mus musculus [9] = assay: Toxicity in human CoBa cells xenografted athymic mouse assessed as survival at 2 mg/kg, po administered in q4dx4 schedule; type: organism-based; design: dose 2 mg/kg, route oral; conditions: in vivo; outline: as §3
[10] = Antitumor activity against human CoBa cells xenografted in athymic mouse assessed as inhibition of tumor volume at 2 mg/kg, po administered in q4dx4 schedule; type: functional; outline: as §2
Mus musculus [11] = assay: Toxicity in human CoBa cells xenografted athymic mouse assessed as loss of body weight at 2 mg/kg, po administered in q4dx4 schedule; type: organism-based; design: dose 2 mg/kg, route oral; conditions: in vivo
Outline: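 Mice bearing subcutaneous CoBa colon carcinoma were treated on a q4dx4 schedule, orally or, for CPT11, at 50 mg/kg. Body weight loss % is the loss induced by drug treatment.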

Row | SMILES | IC50 (NCI-H460 [1]) [nM] | IC50 (HT-29 [2]) [nM] | Ratio IC50 (HT-29 [3]) | IC50 (HT-29 [4]) [nM] | IC50 (NCI-H460 [8]) [nM] | also measured
1 | CC[C@@]1(O)CC(=O)OCc2c1cc1n(c2=O)Cc2c-1nc1ccccc1c2/C=N/OC(C)(C)C | 1.8 | – | – | – | – | –
2 | CC[C@@]1(O)C(=O)OCc2c1cc1n(c2=O)Cc2cc3c(CN(C)C)c(O)ccc3nc2-1 [TOPOTECAN] | – | 46300 | 34 | 1350 | – | –
3 | CC[C@@]1(O)OC(=O)c2c1cc1n(c2=O)Cc2c-1nc1ccccc1c2/C=N/OC(C)(C)C | – | – | – | – | – | LCK (PANC-1): 1.6; Activity (Mus musculus [5]): Non-toxic; Activity (Mus musculus [6]): Non-toxic; LCK [7]: 1.1
4 | CCc1c2c(nc3ccc(O)cc13)-c1cc3c(c(=O)n1C2)COC(=O)[C@]3(O)CC [7-ETHYL-10-HYDROXYCAMPTOTHECIN] | – | 11500 | 17 | 670 | 220 | –
5 | CC[C@@]1(O)C(=O)OCc2c1cc1n(c2=O)Cc2c-1nc1ccccc1c2/C=N/OC(C)(C)C [GIMATECAN] | 15 | 70 | 1.2 | 56 | 20 | Activity (Mus musculus [9]): Non-toxic; LCK [10]: 1.1; inhibition in vivo at 2 mg/kg ([10]; Homo sapiens, CoBa): 90%; Activity (Mus musculus [11]): 18%
6 | CC[C@@]1(O)C(=O)OCc2c1cc1n(c2=O)Cc2c-1nc1ccccc1c2/C=N/OCc1ccccc1 | – | 42 | 0.75 | 56 | 30 | –
